Measurements taken from PMC6118327 (Biochimica et biophysica acta. Biomembranes, 2017).
Positions count from the first letter of the chain named. Several values for one entry are separate records, joined by “and”; a condition that tells them apart may be missing. Identical values can stand only once.

Experiments:
Type in all cases: biochemical
[1] = biological target: T1, mUCP3R84Q (Mus musculus, UniProt P56501, R84Q); experiment: Relative conductance of UCP3 mutant in planar bilayer membranes; conditions: 3 mM ammonium-phosphate-dibasic; 15 mol% AA
T1 sequence (P56501 1-308 R84Q): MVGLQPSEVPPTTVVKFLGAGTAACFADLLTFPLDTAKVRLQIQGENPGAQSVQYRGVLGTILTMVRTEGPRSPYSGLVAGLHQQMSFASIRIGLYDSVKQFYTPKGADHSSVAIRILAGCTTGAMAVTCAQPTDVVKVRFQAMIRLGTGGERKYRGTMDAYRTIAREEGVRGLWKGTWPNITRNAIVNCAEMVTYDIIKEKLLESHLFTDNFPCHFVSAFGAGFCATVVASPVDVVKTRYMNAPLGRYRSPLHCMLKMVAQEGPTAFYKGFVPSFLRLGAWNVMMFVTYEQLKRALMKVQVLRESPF
Outline: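 Arginine point mutants made by site-directed mutagenesis, expressed in E. coli Rosetta and reconstituted like wild type. Planar DOPC/DOPE/CL (45:45:10) bilayers carried 15 mol% AA; buffer pH 7.35, 32°C. Relative conductance compared with wild type after nucleotide addition: UCP1 mutants 5 mM ATP, ADP or AMP; UCP3 mutant 2 mM ATP, 4 mM ADP or 8 mM AMP. Mean ± SD, ≥3 experiments.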

[2] = biological target: T2, mUCP3 (Mus musculus, UniProt P56501); conditions: 15 mol% AA
T2 sequence (P56501 1-308): T1 sequence (P56501 1-308 R84Q) with Q84R
Outline: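 Recombinant mouse protein reconstituted into DOPC/DOPE/CL (45:45:10) liposomes. Bilayers formed at 1.5 mg/ml lipid, 6 μg protein/mg lipid, AA 10 or 15 mol%. Run in 50 mM Na₂SO₄/10 mM MES/10 mM Tris/0.6 mM EGTA, pH 7.35, 32°C. I/V recorded −50 to +50 mV, including with 2 mM ATP. G from linear fit at 0 mV gives relative conductance. IC50 and maximum inhibition come from a four-parameter logistic fit. AA-dependence tested at 1 mM ATP, 2 mM ADP, 5 mM AMP. Mean ± SD, ≥3 experiments.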

[3] = biological target: T3, mUCP3 R184T (Mus musculus, UniProt P56501, R184T); experiment: Relative conductance of UCP3 mutant in planar bilayer membranes; conditions: 3 mM ammonium-phosphate-dibasic; 15 mol% AA
T3 sequence (P56501 1-308 R184T): T1 sequence (P56501 1-308 R84Q) with Q84R, R184T

[4] = biological target: T4, mUCP3 R278L (Mus musculus, UniProt P56501, R278L); experiment: as above; conditions: 3 mM ammonium-phosphate-dibasic; 15 mol% AA
T4 sequence (P56501 1-308 R278L): T1 sequence (P56501 1-308 R84Q) with Q84R, R278L

[5] = biological target: T5, mUCP1 (Mus musculus, UniProt P12242); conditions: 15 mol% AA, curve fitting
T5 sequence (P12242 1-307): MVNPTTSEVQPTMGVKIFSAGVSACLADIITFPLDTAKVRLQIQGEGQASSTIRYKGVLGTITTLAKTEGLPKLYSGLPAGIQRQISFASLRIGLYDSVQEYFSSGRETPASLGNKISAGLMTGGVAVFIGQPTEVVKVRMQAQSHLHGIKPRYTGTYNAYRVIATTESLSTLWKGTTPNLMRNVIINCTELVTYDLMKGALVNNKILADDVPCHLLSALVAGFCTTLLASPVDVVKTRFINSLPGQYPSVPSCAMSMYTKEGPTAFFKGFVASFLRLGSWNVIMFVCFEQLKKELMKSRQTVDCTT
Outline: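 Inclusion-body mouse protein reconstituted into DOPC/DOPE/CL (45:45:10) proteoliposomes. Planar bilayers made at 1.5 mg/ml lipid, AA 10 or 15 mol% in the lipid solution, sulfate/MES/Tris/EGTA buffer pH 7.35, 32°C. I/V swept −50 to +50 mV; G at zero voltage from linear fit, normalised to AA-only and UCP+AA membranes. Titrations of nucleotides or phosphate fitted by four-parameter logistic for IC50 and maximum inhibition. AA comparison used 1 mM ATP, 2 mM ADP, 2 mM AMP. Mean ± SD, ≥3 experiments.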

O=P(O)(O)O [Pi, inorganic phosphate]
effect of mutation on inhibition by phosphate [1]: none of the arginine mutations had any effect | maximum inhibition of mUCP3 by Pi ([2]; curve fitting): ~ 60% | extent of inhibition at high inhibitor concentration ([2]; DOPC/DOPE/CL membranes, pH 7.35, 32°C): only partial inhibition | IC50 ([2]; read-out: IC50 of Pi inhibition, curve fitting): ~1000 µM and 1000 µM | effect of mutation on inhibition by phosphate [3]: none of the arginine mutations had any effect | effect of mutation on inhibition by phosphate [4]: none of the arginine mutations had any effect | IC50 of mUCP1 inhibition by Pi compared with mUCP3 [5]: similar | maximum inhibition of mUCP1 by Pi compared with mUCP3 [5]: similar
